Screening results: PubChem, several laboratories
HDAC3 inhib: human HDAC3 inhibition. O15379. recombinant HDAC3, fluorogenic peptide/trypsin coupled, fluorescence. inhibition, % at 8.3 µM. 320,000 tested, 0.15% active; in the data active = inhibition above about 26%, passing the limit was not always enough; inconclusive = no clear call, values can overlap the other calls
SENP1 inh: inhibitors of human SENP1 SUMO protease catalytic domain; Q9P0U3; recombinant SENP1 catalytic domain, CyPet-SUMO1-YPet FRET cleavage; inhibition, % at 10 µM; 360,000 tested, 0.21% active;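 active = inhibition at least 30% at 10 µM, raw YFP signal under a set limit, fluorescence ratio 0.5 to 1.5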;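 also: 0% = enzyme with DMSO and 100% = no enzyme wells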
Target sequence (Q9P0U3 419-644 limits assumed): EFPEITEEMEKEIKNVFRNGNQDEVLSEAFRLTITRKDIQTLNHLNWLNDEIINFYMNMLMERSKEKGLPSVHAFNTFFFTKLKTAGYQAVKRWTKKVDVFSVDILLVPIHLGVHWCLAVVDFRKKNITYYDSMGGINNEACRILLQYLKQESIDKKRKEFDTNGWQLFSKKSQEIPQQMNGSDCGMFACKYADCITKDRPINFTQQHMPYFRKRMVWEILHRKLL
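Controls: no-enzyme wells low, DMSO-plus-enzyme wells high control. Test system: human recombinant His6-tagged SENP1 catalytic domain enzyme. Reagent: SFCypet-SUMO1-SFYpet FRET protein substrate, 25 nM final. Doses: one dose per compound, 10 µM, 0.5% DMSO. Detection: FRET, CFP and YFP emission. Timing: 50 min reaction at room temperature.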
FXN GAA850 act: frataxin GAA850 promoter activation | 360,000 tested, 0.56% active | HEK293 lucGAA850 FXN promoter luciferase reporter, 24 h; percent of 10 µM SAHA response | activation, % at 6 µM | AID 540364;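 active = activation above the average of all compounds screened plus 3 SD, cutoff fixed separately per campaign, cut at about 7.5% in these data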;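 also: 0% = DMSO wells and 100% = 10 µM SAHA wells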
CTSL1 counter-1: blocks F. hepatica cathepsin L1 in PFM18AAP counter-screen; recombinant F. hepatica cathepsin L1, Z-Leu-Arg-MCA fluorescence; inhibition, % at 5.96 µM; 300,000 tested, 0.49% active;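 active = inhibition above the mean of all tested compounds plus 3 SD, set per screening campaign, cut at about 17% in these data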;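 also: 0% = plate median of test compound wells and 100% = 1 µM Z-Phe-Ala-diazomethylketone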
PfM18AAP inh-1: PfM18AAP enzyme inhibition. recombinant PfM18AAP, H-Glu-NHMec fluorogenic cleavage. 290,000 tested, 1.2% active. AID 1822. inhibition, % at 7.35 µM;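 active = inhibition above the campaign mean inhibition over all tested compounds plus 3 SD, cut at about 28% in these data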;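 also: 0% = plate median of test compound wells and 100% = 2 mM ZnCl2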
AHR act: activates the human aryl hydrocarbon receptor; 320,000 tested, 2.5% active; P35869; activation, % at 5 µM; AHR-responsive luciferase reporter cells, luminescence; in the data active = activation above about 47%;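 also: 0% = vehicle wells and 100% = reference agonist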
PfM18AAP inh-2: PfM18AAP inhibition, confirmation. recombinant PfM18AAP, H-Glu-NHMec fluorogenic cleavage. AID 2170. inhibition, % at 7.35 µM. 2,400 tested, 28% active. shares compounds with PfM18AAP inh-1;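 active = mean inhibition over replicate wells above the hit cutoff set for the earlier primary screen, cut at about 29% in these data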;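 also: 0% = median of test compound wells and 100% = 2 mM ZnCl2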
CTSL1 counter-2: Cathepsin L (human) inhibition, confirmation | shares compounds with PfM18AAP inh-1 | purified cathepsin L1, Z-Leu-Arg-MCA fluorescence | inhibition, % at 5.96 µM | 2,400 tested, under 10 active | AID 2178;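 active = average inhibition across replicates above the hit cutoff set in the earlier primary screen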;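 also: 0% = median of test compound wells and 100% = Z-Phe-Ala-diazomethylketone 1 µM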
* marks the source's active call; other numbers are inactive results. Most compounds without a hit are left out; they make up all but 4.2% or so of the library.

What do the screens show for `CC1(C)Cc2c(c(-c3ccco3)nc3sc4c(NCCN5CCOCC5)ncnc4c23)CO1`?
HDAC3 inhib: -3.1; SENP1 inh: -3.2; FXN GAA850 act: 4.0; CTSL1 counter-1: 5.2; PfM18AAP inh-1: 1.3; AHR act: -0.1

What do the screens show for `CCCCN(CC)CCNC(=O)c1cc2c(-c3ccc(Cl)cc3)nn(C)c2s1`?
HDAC3 inhib: -75.2; SENP1 inh: 1.5; FXN GAA850 act: 0.8; CTSL1 counter-1: 5.7; PfM18AAP inh-1: -3.8; AHR act: 43.0

What do the screens show for `CCN(CC)C(=O)c1csc(Nc2cccc3ccccc23)n1`?
HDAC3 inhib: -0.8; SENP1 inh: -12.0; FXN GAA850 act: -1.7; CTSL1 counter-1: -5.7; PfM18AAP inh-1: 31.8*; AHR act: 19.6; PfM18AAP inh-2: -17.9; CTSL1 counter-2: 3.8

How did CCN(CC)c1ccc(-n2c(C)cc(C=O)c2C)cc1 do in these assays?
HDAC3 inhib: 1.2; SENP1 inh: 0.8; FXN GAA850 act: -1.5; CTSL1 counter-1: -4.9; PfM18AAP inh-1: 33.2*; AHR act: 13.3; PfM18AAP inh-2: -46.9; CTSL1 counter-2: 0.0

Results for O=C(Cn1cnc([N+](=O)[O-])n1)N/N=C/c1cccc2ccccc12 ?
HDAC3 inhib: -3.0; SENP1 inh: 2.8; FXN GAA850 act: -0.4; CTSL1 counter-1: 0.2; PfM18AAP inh-1: 1.2; AHR act: 21.5

How did CCC(=O)Nc1cccc(NC(=S)NC(=O)c2ccccc2)c1 do in these assays?
HDAC3 inhib: 2.3; SENP1 inh: 2.5; FXN GAA850 act: 2.8; CTSL1 counter-1: -0.8; PfM18AAP inh-1: -3.1; AHR act: 40.8

What do the screens show for `Oc1ccc(/C=N/n2c(COc3ccccc3)n[nH]c2=S)c(O)c1`?
HDAC3 inhib: 5.5; SENP1 inh: -5.8; FXN GAA850 act: -0.1; CTSL1 counter-1: -0.6; PfM18AAP inh-1: 33.2*; AHR act: 21.4; PfM18AAP inh-2: 12.3; CTSL1 counter-2: 2.7

Results for CCOc1cc(C2Nc3ccccc3NC3=C2C(=O)CC(C)(C)C3)ccc1O (centres undefined) ?
HDAC3 inhib: 0.0; SENP1 inh: 4.5; FXN GAA850 act: 2.5; CTSL1 counter-1: 2.9; PfM18AAP inh-1: 36.8*; AHR act: -0.5; PfM18AAP inh-2: -28.4; CTSL1 counter-2: -8.1

Results for COc1cc(/C=C(\C#N)C(=O)c2c[nH]c3ccccc23)cc(OC)c1O ?
HDAC3 inhib: 3.9; SENP1 inh: 14.8; FXN GAA850 act: -0.6; CTSL1 counter-1: -1.0; PfM18AAP inh-1: 36.2*; AHR act: 25.1; PfM18AAP inh-2: 7.0; CTSL1 counter-2: 2.5

What do the screens show for `CC(=O)C1=C(c2ccccc2)NC(=S)NC1c1ccc(O)c(O)c1` (centres undefined)?
HDAC3 inhib: 6.4; SENP1 inh: 1.5; FXN GAA850 act: 2.1; CTSL1 counter-1: 5.0; PfM18AAP inh-1: 73.7*; AHR act: 0.3; PfM18AAP inh-2: 68.3*; CTSL1 counter-2: 4.8

How did CCCCN(C=O)c1c(CC)nc2ccc(C(=O)Nc3cc(-c4ccccc4)ccc3OC)cn12 do in these assays?
SENP1 inh: 0.9; FXN GAA850 act: -1.6

How did COc1ccc(/C=N/Nc2nn3cnnc3c3ccccc23)cc1 do in these assays?
HDAC3 inhib: 6.4; SENP1 inh: -0.8; FXN GAA850 act: 0.5; CTSL1 counter-1: -0.1; PfM18AAP inh-1: 37.5*; AHR act: 11.7; PfM18AAP inh-2: -47.6; CTSL1 counter-2: 3.4

How did Nc1cc2c(cc1O)CCCC2 do in these assays?
HDAC3 inhib: 1.1; SENP1 inh: -9.2; FXN GAA850 act: -0.5; CTSL1 counter-1: -4.6; PfM18AAP inh-1: 32.6*; AHR act: 31.5; PfM18AAP inh-2: 57.8*; CTSL1 counter-2: 1.2

What do the screens show for `COc1cc([N+](=O)[O-])ccc1NC(=O)NNC(=O)CCc1ccccc1`?
HDAC3 inhib: 2.1; SENP1 inh: 2.2; FXN GAA850 act: 2.0; CTSL1 counter-1: -1.2; PfM18AAP inh-1: 0.1; AHR act: 19.1

Results for CCC(C)c1c(O)nc(SCC(=O)N2CCCCCC2)[nH]c1=O (centres undefined) ?
HDAC3 inhib: 1.0; SENP1 inh: -6.2; FXN GAA850 act: -2.1; CTSL1 counter-1: 7.4; PfM18AAP inh-1: 1.7; AHR act: 5.7
